# Measured values of several laboratories.
# Protocols differ between the studies behind these lines.
# Read-out: cell growth or viability
Structure (SMILES),cell line,technique,tested at,time,measurement,result
N#C[C@@]1(c2ccc3c(N)ncnn23)O[C@H](COC(=O)C2CCC(F)CC2)[C@@H](O)[C@H]1O (some centres unmarked),HEp-2,CCK-8,,5 days,CC50,53.3 µM
COc1cccc(C=NNC(=S)NN)c1OC,TZM-bl,resazurin,,,CC50,> 12.5 µM
CC(=O)OC[C@H]1O[C@@H]([S-])[C@H](OC(C)=O)[C@@H](OC(C)=O)[C@@H]1OC(C)=O.CCP(CC)CC.[Au+],THP-1,ATP luminescence,,72 h,CC50,2.83 µM
O=C1CCC(N2C(=O)c3cccc(NCc4cn(Cc5ccc(-c6nc7cc(-c8ccccc8)ccn7c6Nc6ccc(C(=O)O)cc6)cc5)nn4)c3C2=O)C(=O)N1 (centres unmarked),MCF7,,,72 h,CC50,105 µM
NC(=O)c1ncn([C@@H]2O[C@H](CO)[C@@H](O)[C@H]2O)n1,HEp-2,CCK-8,,5 days,CC50,176 µM
Nc1ccn([C@@H]2O[C@H](CO)[C@@H](O)C2(F)F)c(=O)n1,MCF7,MTT,2.5 µg/mL,24 h,viability,51.3%
[N-]=[N+]=N[C@]1(CO)O[C@@H](n2ccc(N)nc2=O)[C@@H](F)[C@@H]1O,Calu-3,ATP luminescence,,72 h,CC50,> 50 µM
CCOC(=O)c1cc(O)c(O)c(O)c1,MDBK,MTT,,72 h,CC50,> 256 µg/mL
CC(C)(C)c1cc([N+](=O)[O-])cc(C=O)c1O,TZM-bl,resazurin,,,CC50,> 12.5 µM
CCCCCCCCC(=O)OC[C@H]1O[C@@](C#N)(c2ccc3c(N)ncnn23)[C@H](O)[C@@H]1O,HEp-2,CCK-8,,5 days,CC50,45.5 µM
CN(Cc1cn(Cc2ccc(-c3nc4cc(-c5ccccc5)ccn4c3Nc3ccc(C(=O)O)cc3)cc2)nn1)c1cccc2c1C(=O)N(C1CCC(=O)NC1=O)C2=O (centres unmarked),MCF7,,,72 h,CC50,129 µM
